Values after ≈ are worked out from the molar mass of the structure shown. Active and inactive are the calls of the source. No cut-off for these calls is given here.
Assays:
[1] = system: A549; assay: Inhibition of colony formation in human A549 cells at 100 uM incubated for 10 days by crystal violet staining based assay; assay type: functional, cell-based; settings: time 10.0 day
Outline: (§1)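 A549 seeded at 100 cells/well in RPMI with 10% FBS, overnight, then treated 10 days (0.2% DMSO final); fixed 4% paraformaldehyde, stained 0.5% crystal violet; colonies (>50 cells) counted vs 0.2% DMSO control; three independent experiments.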

[2] = target: T1, Macrophage migration inhibitory factor (Homo sapiens) (UniProt P14174); assay: Binding affinity to C-terminal His-tagged recombinant human MIF expressed in Escherichia coli BL21 (DE3) assessed as inhibition of MIF interaction with MBP-fused human CD74 up to 50 uM preincubated for 10 mins with CD74 followed by MIF addition and measured after 30 mins by ELISA; settings: dose microM <=50, time 40.0 min
T1 sequence (whole entry): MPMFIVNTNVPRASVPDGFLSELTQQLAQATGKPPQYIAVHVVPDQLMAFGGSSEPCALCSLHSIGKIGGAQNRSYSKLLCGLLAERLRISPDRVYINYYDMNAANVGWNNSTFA
Outline: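 MIF (250 nM) coated on plates overnight at 4 °C, then blocked with 2% BSA for 1 h at RT. Inhibitor in DMSO premixed 10 min at RT with MBP–sCD74 (final 500 nM sCD74; inhibitor 1–100 μM), then added to wells for 30 min at RT. Bound sCD74 detected with rabbit anti-CD74 pAb and goat anti-rabbit HRP. No-inhibitor signal set to 100%, no-sCD74 signal to 0%. n = 3.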

[3] = target: T2, Macrophage migration inhibitory factor (Homo sapiens, UniProt P14174); assay: Inhibition of C-terminal His-tagged recombinant human MIF expressed in Escherichia coli BL21 (DE3) using 4-HPP as substrate preincubated for 10 mins followed by substrate addition by UV absorption spectrum analysis
T2 sequence (P14174 whole entry): T1 sequence (whole entry)

[4] = target: T1, Macrophage migration inhibitory factor (Homo sapiens); assay: Binding affinity to C-terminal His-tagged recombinant human MIF expressed in Escherichia coli BL21 (DE3) assessed as fluorescence quenching at 50 nM by fluorescence assay
Outline: (§2)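 Equal volumes of fluorophore (diluted from 10 mM DMSO stock to 200 nM in PBS pH 7.4) and MIF dilution series (16–8000 nM) mixed, 10 min at room temperature; fluorescence read at Ex/Em 340/460 nm or 355/455 nm; KS from hyperbolic fit of specific binding curve; n = 3.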

[5] = target: Albumin (Bos taurus, UniProt P02769); assay: Binding affinity to bovine serum albumin assessed as fluorescence quenching at 50 nM by fluorescence assay; assay type: ADME; settings: cattle, isolated protein, 0.05 µM
Outline: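 Control for non-specific quenching: 50 nM fluorophore titrated with BSA (up to 800 nM) in PBS pH 7.4, fluorescence intensity compared against MIF titration.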

[6] = Half life of compound in pH 7.4 PBS buffer at 100 nM; assay type: physicochemical; settings: pH 7.4, 0.1 µM
Outline: (§3)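 Fluorescence lifetime of 100 nM fluorophore in 1 mL PBS pH 7.4, measured alone or with 500 nM MIF.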

[7] = Half life of compound in pH 7.4 PBS buffer at 100 nM in presence of MIF; assay type: physicochemical; settings: pH 7.4, 0.1 µM; outline: as §3
[8] = target: T1, Macrophage migration inhibitory factor (Homo sapiens); assay: Inhibition of MIF (unknown origin) cultured in human A549 cells assessed as reduction in MIF-induced ERk phosphorylation at 10 uM preincubated with MIF for 10 mins followed by cell addition and measured after 10 mins by Western blot analysis; assay type: cell-based; settings: time 20.0 min
Outline: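 A549 (2 × 10^5/well) cultured overnight; 150 ng/mL endotoxin-free MIF preincubated 10 min with compound, then applied to cells 10 min at 37 °C (0.2% DMSO); lysates (30 μg protein) blotted; pERK/GAPDH ratio; four independent experiments.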

[9] = target: T1, Macrophage migration inhibitory factor (Homo sapiens); assay: Binding affinity to C-terminal His-tagged recombinant human MIF expressed in Escherichia coli BL21 (DE3) assessed as fluorescence quenching at 50 nM in presence of CuSO4 by fluorescence assay
Outline: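 Indicator displacement setup (100 nM MIF, 50 nM fluorophore, PBS pH 7.4) run with Cu2+ ions up to 200 μM; fluorescence read at Ex/Em 355/455 nm.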

[10] = target: T1, Macrophage migration inhibitory factor (Homo sapiens); assay: (§4) Binding affinity to C-terminal His-tagged recombinant human MIF expressed in Escherichia coli BL21 (DE3) assessed as inhibition of MIF interaction with MBP-fused human CD74 preincubated for 10 mins with CD74 followed by MIF addition and measured after 30 mins by ELISA; settings: time 40.0 min
Outline: (§5)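 MIF (250 nM, 100 μL) coated overnight at 4 °C, blocked 1 h with 2% BSA; inhibitor (1–100 μM) premixed 10 min with 500 nM MBP–sCD74, added 30 min at room temperature; bound sCD74 detected with rabbit anti-CD74 then HRP anti-rabbit, 30 min each; DMSO = 100%, no sCD74 = 0%; mean ± SD, n = 3.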

[11] = target: T2, Macrophage migration inhibitory factor; assay: as §4; outline: as §5
[12] = target: T2, Macrophage migration inhibitory factor; assay: Binding affinity to C-terminal His-tagged recombinant human MIF expressed in Escherichia coli BL21 (DE3) at 200 nM by fluorescence assay; outline: as §2
[13] = system: A549; assay: Inhibition of colony formation in human A549 cells at 2.5 to 10 uM incubated for 10 days by crystal violet staining based assay; assay type: functional, cell-based; settings: dose microM 2.5-10, time 10.0 day; outline: as §1
[14] = target: T1, Macrophage migration inhibitory factor (Homo sapiens); assay: Competitive inhibition of C-terminal His-tagged recombinant human MIF expressed in Escherichia coli BL21 (DE3) up to 50 nM using varying levels of 4-HPP as substrate preincubated for 10 mins followed by substrate addition by Lineweaver-burk plot analysis; settings: dose nM <=50, time 10.0 min
[15] = system: A549; assay: Toxicity in human A549 cells assessed as reduction in cell viability up to 20 uM measured after 24 hrs by MTS assay; assay type: cell-based; settings: a549, 24 h
Outline: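 A549 cells treated 24 h; viability read by MTS assay.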

[16] = Solubility of compound in pH 7.4 phosphate buffer; assay type: physicochemical
Outline: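 Solubility measured in PBS pH 7.4.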

[17] = target: T2, Macrophage migration inhibitory factor; assay: Displacement of 4'-(7-Hydroxy-2-oxo-2H-chromen-3-yl)-[1,1'-biphenyl]-4-carboxylic acid from C-terminal His-tagged recombinant human MIF expressed in Escherichia coli BL21 (DE3) preincubated for 10 mins followed by probe addition and measured after 10 mins by fluorescence assay
[18] = target: T1, Macrophage migration inhibitory factor (Homo sapiens); assay: Inhibition of C-terminal His-tagged recombinant human MIF expressed in Escherichia coli BL21 (DE3) at 25 uM using 4-HPP as substrate preincubated for 10 mins followed by substrate addition by UV absorption spectrum analysis relative to control
[19] = Emission property of the compound in pH 7.4 PBS buffer assessed as maximum emission wavelength at 200 nm by fluorescence spectra analysis; settings: pH 7.4, 200 nM
[20] = target: T1, Macrophage migration inhibitory factor (Homo sapiens); assay: Binding affinity to C-terminal His-tagged recombinant human MIF expressed in Escherichia coli BL21 (DE3) at 100 nM in presence of 3-(3,4-Dimethoxyphenyl)-7-hydroxy-3,4-dihydro-2Hbenzo[e][1,3]oxazin-2-one by fluorescence assay
[21] = target: T1, Macrophage migration inhibitory factor (Homo sapiens); assay: Binding affinity to C-terminal His-tagged recombinant human MIF expressed in Escherichia coli BL21 (DE3) assessed as fluorescence quenching at 200 nM by fluorescence assay; outline: as §2
[22] = target: T2, Macrophage migration inhibitory factor; assay: Binding affinity to C-terminal His-tagged recombinant human MIF expressed in Escherichia coli BL21 (DE3) at 100 nM by fluorescence assay
Outline: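 Fluorescent indicator displacement in PBS pH 7.4. Compound preincubated with MIF 10 min at RT, then 7-hydroxycoumarin indicator added for another 10 min at RT. Final MIF 100 nM, indicator 50 nM, DMSO 2.5%. Fluorescence read at Ex/Em 355/455 nm. EC50 for fluorescence recovery from nonlinear fit, converted to Kd with a displacement equation using indicator KS. Three independent experiments.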

[23] = Absorption property of the compound in pH 7.4 PBS buffer assessed as maximum absorption wavelength at 100 uM by UV-vis spectra analysis; assay type: physicochemical; settings: pH 7.4, 100 µM
Outline: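 UV absorption spectra recorded at 100 μM compound in PBS pH 7.4 containing 5% (v/v) DMSO on a plate reader; wavelength of maximum absorbance taken.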

COC(=O)CC1CC(c2ccc(O)cc2)=NO1 (stereo not given)
inhibition [1]: Active
inhibition [2]: inactive

COc1ccccc1-c1cc2ccc(O)cc2oc1=O
IC50 [3]: 2780 nM
Ki [3]: 1850 nM

O=C(O)c1ccc(-c2ccc(-c3cc4ccc(O)cc4oc3=O)cc2)cc1
Ks [4]: 16 nM
Activity [5]: Not Active
t1/2 [6]: 4.2 nanoseconds
t1/2 [7]: 4 nanoseconds
inhibition [8]: Active
Activity [9]: Active
inhibition [10]: Dose-dependent effect
IC50 [11]: 36000 nM
Kd [12]: 16 nM
inhibition [13]: Active
inhibition [14]: Active
Activity [15]: Non-Toxic
solubility ([16]; buffer): 18.8 µg/mL (≈ 52.5 µM)

O=c1oc2cc(O)ccc2cc1-c1ccccc1
IC50 [3]: 1760 nM
Ki [3]: 1170 nM

O=C(NCc1cn(-c2ccc(O)c(F)c2)nn1)c1cc2cc(Cl)ccc2[nH]1
Kd [17]: 1400 nM
solubility ([16]; phosphate buffer): 10.8 µg/mL (≈ 28 µM)

COc1ccc(C(=O)N/N=C/c2ccc(O)c(F)c2)cc1
Ki [3]: 8000 nM
Kd [17]: 5600 nM

COc1cccc(-c2cc3ccc(O)cc3oc2=O)c1
IC50 [3]: 1850 nM
Ki [3]: 1230 nM

O=c1oc2cc(O)ccc2cc1-c1ccccc1Cl
IC50 [3]: 19100 nM
Ki [3]: 12700 nM

O=C(NCc1ccccc1)c1cc2ccc(O)cc2oc1=O
inhibition [18]: 12%

O=c1oc2cc(O)ccc2cc1-c1ccc(F)cc1
IC50 [3]: 2540 nM
Ki [3]: 1690 nM

O=c1oc2cc(O)ccc2cc1-c1ccc(Br)cc1
IC50 [3]: 470 nM
Ki [3]: 310 nM

O=C(Nc1ccccc1)c1cc2ccc(O)cc2oc1=O
inhibition [18]: 11%

CCOC(=O)c1cc2ccc(O)cc2oc1=O
IC50 [3]: 18600 nM
Ki [3]: 12400 nM

O=c1oc2cc(O)ccc2cc1-c1ccc2ccccc2c1
IC50 [3]: 2190 nM
Ki [3]: 1460 nM

O=c1oc2cc(O)ccc2cc1-c1ccc(Cl)cc1
IC50 [3]: 920 nM
Ki [3]: 610 nM

Oc1ccc(-n2cc(-c3ccccn3)nn2)cc1
Kd [17]: 4000 nM

O=C(NCc1cn(-c2ccc(O)c(F)c2)nn1)c1cc2ccccc2[nH]1
Kd [17]: 4400 nM

COc1ccc(-c2cc3ccc(O)cc3oc2=O)cc1
Activity [19]: 460 nm
Activity [20]: inactive
Activity [21]: Active
Kd [22]: 390 nM
IC50 [3]: 560 nM
Activity [23]: 340 nm

Cc1ccc(-c2cc3ccc(O)cc3oc2=O)cc1
IC50 [3]: 690 nM
Ki [3]: 460 nM

O=c1oc2cc(O)ccc2cc1-c1ccc(I)cc1
IC50 [3]: 720 nM
Ki [3]: 480 nM

Oc1ccc(-n2cc(-c3cc4ccccc4cn3)nn2)cc1
Ki [3]: 440 nM
Kd [17]: 470 nM
solubility ([16]; phosphate buffer): 2.2 µg/mL (≈ 7.63 µM)

COc1ccc(N2Cc3ccc(O)cc3OC2=O)cc1OC
Kd [22]: 156 nM
Ki [3]: 100 nM
Kd [17]: 110 nM
inhibition [2]: inactive

O=c1oc2cc(O)ccc2cc1-c1cccc(Cl)c1
IC50 [3]: 1930 nM
Ki [3]: 1290 nM
